Laboratory results published in PMC10598825 (JACS Au, 2023).
Positions count from the first letter of the chain named.

Legend:
BcTSPO 34/102-K98E [1] = target: T1, BcTSPO 34/102-K98E (Bacillus cereus, UniProt Q81BL7, A34C/C107S/K98E/L102C); assay: Tryptophan fluorescence quenching binding assay; conditions: detergent-solubilized TSPO 34/102-K98E; in words
T1 sequence (Q81BL7 1-153 A34C/K98E/L102C/C107S): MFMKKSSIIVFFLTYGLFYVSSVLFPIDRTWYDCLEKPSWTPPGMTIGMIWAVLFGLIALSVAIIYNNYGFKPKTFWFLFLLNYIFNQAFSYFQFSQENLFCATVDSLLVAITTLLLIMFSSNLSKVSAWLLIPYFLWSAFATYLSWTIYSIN

BcTSPO 34/102-D33P [2] = target: T2, BcTSPO 34/102-D33P (Bacillus cereus, UniProt Q81BL7, A34C/C107S/D33P/L102C); assay: Tryptophan fluorescence quenching binding assay; conditions: detergent-solubilized TSPO 34/102-D33P; in words
T2 sequence (Q81BL7 1-153 D33P/A34C/L102C/C107S): T1 sequence (Q81BL7 1-153 A34C/K98E/L102C/C107S) with D33P, E98K

BcTSPO 34/102-K98E [3] = target: T1, BcTSPO 34/102-K98E; assay: PpIX degradation activity assay; format: biochemical; conditions: TSPO 34/102-K98E in nanodiscs, PpIX:TSPO 1:1
Procedure, shortened: (§1)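 His10-tagged Bacillus cereus TSPO (C107S cysteine-free background) was expressed in E. coli BL21(DE3) pLysS, Ni-purified in β-DDM, then reconstituted into MSP1D1 nanodiscs with POPC:POPE 60:40 (TSPO/MSP/lipid/cholate 1/4/270/540). PpIX and loaded nanodiscs were mixed 1:1 molar in a 1 mm quartz cuvette. Emission at 633 nm was recorded in pulses of 60 s continuous illumination. V0 was taken as the absolute slope of a linear fit to the first three points (~120 s). Triplicate, mean ± SE.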

BcTSPO W138F [4] = target: T3, BcTSPO W138F (Bacillus cereus, UniProt Q81BL7, C107S/W138F); assay: Tryptophan fluorescence quenching binding assay; conditions: detergent-solubilized TSPO W138F; in words
T3 sequence (Q81BL7 1-153 C107S/W138F): T1 sequence (Q81BL7 1-153 A34C/K98E/L102C/C107S) with C34A, E98K, C102L, W138F

BcTSPO 34/151-K98E [5] = target: T4, BcTSPO 34/151-K98E (Bacillus cereus, UniProt Q81BL7, A34C/C107S/K98E/S151C); assay: PpIX degradation activity assay; format: biochemical; conditions: TSPO 34/151-K98E in nanodiscs, PpIX:TSPO 1:1
T4 sequence (Q81BL7 1-153 A34C/K98E/C107S/S151C): T1 sequence (Q81BL7 1-153 A34C/K98E/L102C/C107S) with C102L, S151C
Procedure, shortened: as §1

BcTSPO 34/151-D33P [6] = target: T5, BcTSPO 34/151-D33P (Bacillus cereus, UniProt Q81BL7, A34C/C107S/D33P/S151C); assay: Tryptophan fluorescence quenching binding assay; conditions: detergent-solubilized TSPO 34/151-D33P; in words
T5 sequence (Q81BL7 1-153 D33P/A34C/C107S/S151C): T1 sequence (Q81BL7 1-153 A34C/K98E/L102C/C107S) with D33P, E98K, C102L, S151C

[7] = target: T6, BcTSPO 23/35 double-cysteine variant (Bacillus cereus, UniProt Q81BL7, C107S/L35C/V23C); assay: PpIX degradation activity assay; format: biochemical; conditions: TSPO 23/35 in nanodiscs, PpIX:TSPO 1:1
T6 sequence (Q81BL7 1-153 V23C/L35C/C107S): T1 sequence (Q81BL7 1-153 A34C/K98E/L102C/C107S) with V23C, C34A, L35C, E98K, C102L
Procedure, shortened: as §1

BcTSPO W138F [8] = target: T3, BcTSPO W138F; assay: PpIX degradation activity assay; format: biochemical; conditions: TSPO W138F in nanodiscs, PpIX:TSPO 1:1
Procedure, shortened: as §1

BcTSPO 34/151-D33P [9] = target: T5, BcTSPO 34/151-D33P; assay: PpIX degradation activity assay; format: biochemical; conditions: TSPO 34/151-D33P in nanodiscs, PpIX:TSPO 1:1
Procedure, shortened: as §1

[10] = target: T7, BcTSPO 23/151 double-cysteine variant (Bacillus cereus, UniProt Q81BL7, C107S/S151C/V23C); assay: PpIX degradation activity assay; format: biochemical; conditions: TSPO 23/151 in nanodiscs, PpIX:TSPO 1:1
T7 sequence (Q81BL7 1-153 V23C/C107S/S151C): T1 sequence (Q81BL7 1-153 A34C/K98E/L102C/C107S) with V23C, C34A, E98K, C102L, S151C
Procedure, shortened: as §1

BcTSPO 34/102-D33P [11] = target: T2, BcTSPO 34/102-D33P; assay: PpIX degradation activity assay; format: biochemical; conditions: TSPO 34/102-D33P in nanodiscs, PpIX:TSPO 1:1
Procedure, shortened: as §1

BcTSPO W51F [12] = target: T8, BcTSPO W51F (Bacillus cereus, UniProt Q81BL7, C107S/W51F); assay: PpIX degradation activity assay; format: biochemical; conditions: TSPO W51F in nanodiscs, PpIX:TSPO 1:1
T8 sequence (Q81BL7 1-153 W51F/C107S): T1 sequence (Q81BL7 1-153 A34C/K98E/L102C/C107S) with C34A, W51F, E98K, C102L
Procedure, shortened: as §1

[13] = target: T6, BcTSPO 23/35 double-cysteine variant; assay: Tryptophan fluorescence quenching binding assay; conditions: detergent-solubilized TSPO 23/35; in words
BcTSPO 34/151-K98E [14] = target: T4, BcTSPO 34/151-K98E; assay: Tryptophan fluorescence quenching binding assay; conditions: detergent-solubilized TSPO 34/151-K98E; in words
BcTSPO W51F [15] = target: T8, BcTSPO W51F; assay: Tryptophan fluorescence quenching binding assay; conditions: detergent-solubilized TSPO W51F; in words
BcTSPO S22C-PEG = assay: Tryptophan fluorescence quenching binding assay; design: species or system Bacillus cereus; conditions: DDM-solubilized TSPO S22C conjugated with 5 kDa PEG; higher than WT
BcTSPO 34/151-W138F [16] = target: T9, BcTSPO 34/151-W138F (Bacillus cereus, UniProt Q81BL7, A34C/C107S/S151C/W138F); assay: Tryptophan fluorescence quenching binding assay; conditions: detergent-solubilized TSPO 34/151-W138F; in words
T9 sequence (Q81BL7 1-153 A34C/C107S/W138F/S151C): T1 sequence (Q81BL7 1-153 A34C/K98E/L102C/C107S) with E98K, C102L, W138F, S151C

BcTSPO 34/151-W138F [17] = target: T9, BcTSPO 34/151-W138F; assay: PpIX degradation activity assay; format: biochemical; conditions: TSPO 34/151-W138F in nanodiscs, PpIX:TSPO 1:1
Procedure, shortened: as §1

[18] = target: T10, BcTSPO 34/151 double-cysteine variant (Bacillus cereus, UniProt Q81BL7, A34C/C107S/S151C); assay: PpIX degradation activity assay; format: biochemical; conditions: TSPO 34/151 in nanodiscs, PpIX:TSPO 1:1
T10 sequence (Q81BL7 1-153 A34C/C107S/S151C): T1 sequence (Q81BL7 1-153 A34C/K98E/L102C/C107S) with E98K, C102L, S151C
Procedure, shortened: as §1

WT BcTSPO = target: T11, WT BcTSPO (Bacillus cereus, UniProt Q81BL7); assay: PpIX degradation activity assay; format: biochemical; conditions: WT TSPO in nanodiscs, PpIX:TSPO 1:1, light exposure
T11 sequence (Q81BL7 1-153): T1 sequence (Q81BL7 1-153 A34C/K98E/L102C/C107S) with C34A, E98K, C102L, S107C
Procedure, shortened: as §1

[19] = target: T12, BcTSPO 34/102 double-cysteine variant (Bacillus cereus, UniProt Q81BL7, A34C/C107S/L102C); assay: PpIX degradation activity assay; format: biochemical; conditions: TSPO 34/102 in nanodiscs, PpIX:TSPO 1:1
T12 sequence (Q81BL7 1-153 A34C/L102C/C107S): T1 sequence (Q81BL7 1-153 A34C/K98E/L102C/C107S) with E98K
Procedure, shortened: as §1

## C=CC1=C(C)c2cc3[nH]c(cc4nc(cc5[nH]c(cc1n2)c(C)c5CCC(=O)O)C(CCC(=O)O)=C4C)c(C)c3C=C [PpIX, protoporphyrin IX]
BcTSPO 34/102-K98E [1]
  dissociation constant Kd of PpIX compared with WT: much higher
BcTSPO 34/102-D33P [2]
  dissociation constant Kd of PpIX compared with WT: much higher
BcTSPO 34/102-K98E [3]
  reaction velocity V0 of PpIX degradation: approximately 5 nM/s
BcTSPO W138F [4]
  binding of PpIX compared with WT: as strongly as WT
BcTSPO 34/151-K98E [5]
  reaction velocity V0 of PpIX degradation: approximately 5 nM/s
BcTSPO 34/151-D33P [6]
  dissociation constant Kd of PpIX compared with WT: much higher
[7]
  reaction velocity V0 of PpIX degradation: approximately 5 nM/s
BcTSPO W138F [8]
  reaction velocity V0 of PpIX degradation: below 2 nM/s
BcTSPO 34/151-D33P [9]
  reaction velocity V0 of PpIX degradation: approximately 5 nM/s
[10]
  reaction velocity V0 of PpIX degradation: approximately 17 nM/s
BcTSPO 34/102-D33P [11]
  reaction velocity V0 of PpIX degradation: approximately 5 nM/s
BcTSPO W51F [12]
  reaction velocity V0 of PpIX degradation: approximately 5 nM/s
[13]
  dissociation constant Kd of PpIX compared with WT: much higher
BcTSPO 34/151-K98E [14]
  dissociation constant Kd of PpIX compared with WT: much higher
BcTSPO W51F [15]
  dissociation constant Kd of PpIX compared with WT: much higher
BcTSPO S22C-PEG
  Kd value of S22C-PEG relative to that of WT: approximately 10 fold
BcTSPO 34/151-W138F [16]
  binding of PpIX compared with WT: as strongly as WT
BcTSPO 34/151-W138F [17]
  reaction velocity V0 of PpIX degradation: below 2 nM/s
[18]
  reaction velocity V0 of PpIX degradation: approximately 17 nM/s
WT BcTSPO
  reaction velocity V0 of PpIX degradation: approximately 17 nM/s
[19]
  reaction velocity V0 of PpIX degradation: approximately 17 nM/s
